Only some compounds are listed: those with a hit (about 3.6% of all), similar ones and a draw of the others.
SENP1 FRET inh = human SENP1 catalytic domain inhibitors, primary screen, biochemical, FRET, uHTS. recombinant SENP1 catalytic domain, CyPet-SUMO1-YPet FRET cleavage. inhibition, % at 10 µM. 360,000 compounds, 0.21% hits;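 active = inhibition at least 30% at 10 µM, raw YFP signal under a set limit, fluorescence ratio 0.5 to 1.5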
Target sequence (Q9P0U3 419-644 limits assumed): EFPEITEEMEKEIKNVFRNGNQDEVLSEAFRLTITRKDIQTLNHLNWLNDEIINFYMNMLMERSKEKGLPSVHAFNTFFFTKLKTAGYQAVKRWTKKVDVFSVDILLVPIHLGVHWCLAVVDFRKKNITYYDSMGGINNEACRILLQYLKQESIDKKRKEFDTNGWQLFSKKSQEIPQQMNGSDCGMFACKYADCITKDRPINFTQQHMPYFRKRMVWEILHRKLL
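Test system: human SENP1 catalytic domain; medium: Tris pH 8 buffer plus EDTA, NaCl, BME, BSA, NP40, catalase; incubation: 50 min reaction at room temperature; technique: FRET, CFP and YFP emission; controls: no-enzyme low control and enzyme-plus-DMSO high control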
NadD block = inhibitors of S. aureus NadD, primary screen, biochemical, colorimetric, uHTS; purified NadD enzyme, colorimetric absorbance read-out; inhibition, % at 20 µM; 360,000 compounds, 0.78% hits; in the data active = inhibition above about 26%
NR3A LBD binder = binders of NR3A ligand-binding domain, primary screen, biophysical, differential scanning fluorimetry, uHTS; NR3A LBD differential scanning fluorimetry, Tm shift; 0% = protein alone, 100% = glycine-bound protein; 340,000 compounds, 2.5% hits; Tm shift relative to glycine control, % at 25 µM;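 active = melting temperature shift of at least 10% of the positive control shift, at one fixed dose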
ATG4B inhibitor = ATG4B protease inhibitors, primary screen, biochemical, fluorescence, uHTS. Cysteine protease ATG4B (Homo sapiens), Q9Y4P1. ATG4B cleavage of LC3-PLA2, NBD-HPC fluorescence, 1 h. inhibition, % at 8.33 µM. 340,000 compounds, 0.51% hits; in the data active = inhibition above about 40%
UCH37 DUB inh = inhibitors of human UCH37 deubiquitinase, primary screen, biochemical, Ub-AMC cleavage, fluorescence; inhibition, % (concentration not given with the values); 330,000 compounds, 0.33% hits; purified proteasome/UCH37; AID 588478, 2011;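 active = mean inhibition over replicate wells above about 20%, limit read from the data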
Target sequence (Q9Y5K5 whole entry, looked up): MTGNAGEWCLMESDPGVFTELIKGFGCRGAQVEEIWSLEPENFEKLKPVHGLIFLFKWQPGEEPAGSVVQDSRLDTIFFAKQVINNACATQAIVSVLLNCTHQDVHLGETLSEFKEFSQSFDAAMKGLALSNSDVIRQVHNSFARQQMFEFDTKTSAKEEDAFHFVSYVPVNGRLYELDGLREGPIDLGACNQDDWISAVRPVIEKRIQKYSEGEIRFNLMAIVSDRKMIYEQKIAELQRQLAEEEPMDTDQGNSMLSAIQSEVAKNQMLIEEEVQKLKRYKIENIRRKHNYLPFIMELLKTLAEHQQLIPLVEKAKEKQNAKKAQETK
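Schedule: 30 min plus 25 min, room temperature / Material: human UCH37 within purified proteasomes / Technique: AMC fluorescence intensity at 355/460 nm / Buffer or medium: pH 7.4 Tris-HCl (50 mM) with ovalbumin, ATP-MgCl2, DTT / Controls: wells without proteasome as full block, compound-free enzyme plus substrate as uninhibited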
A number is an active result.

What do the screens show for `O=S(=O)(Nc1ccc(-n2cccc2)cc1)c1ccc(Cl)c(Cl)c1`?
SENP1 FRET inh: inactive; NadD block: inactive; NR3A LBD binder: 35; ATG4B inhibitor: inactive; UCH37 DUB inh: inactive

Results for COc1ccc(-c2csc3ncnc(N4CCN(S(=O)(=O)c5ccc(Cl)s5)CC4)c23)cc1 ?
SENP1 FRET inh: inactive; NadD block: inactive; NR3A LBD binder: 11.5; ATG4B inhibitor: inactive; UCH37 DUB inh: inactive

Results for CC(=O)c1ccc(NC(=O)c2ccc(NC(=O)CCS(=O)(=O)c3cccs3)cc2)cc1 ?
SENP1 FRET inh: inactive; NadD block: inactive; NR3A LBD binder: 20.5; ATG4B inhibitor: inactive; UCH37 DUB inh: inactive

Results for O=C(Nc1ccc(S(=O)(=O)N2CCOCC2)cc1)c1ccc(Br)o1 ?
SENP1 FRET inh: inactive; NadD block: inactive; NR3A LBD binder: 26.3; ATG4B inhibitor: inactive; UCH37 DUB inh: inactive

What do the screens show for `CN(C)c1ccc(C=NNC(=O)CNC(=O)c2ccncc2)cc1`?
UCH37 DUB inh: inactive

What do the screens show for `Cc1onc(-c2ccccc2Cl)c1C(=O)Nc1ccc(S(=O)(=O)Nc2nccs2)cc1`?
SENP1 FRET inh: inactive; NadD block: inactive; NR3A LBD binder: inactive; ATG4B inhibitor: inactive; UCH37 DUB inh: 30.0

Results for COc1ccc(Cc2nnc(SCC(=O)NC3CCCC3)o2)cc1 ?
SENP1 FRET inh: inactive; NadD block: inactive; NR3A LBD binder: 18.7; ATG4B inhibitor: inactive; UCH37 DUB inh: inactive

What do the screens show for `CN=c1scc(C)n1N=Cc1ccc(O)cc1`?
UCH37 DUB inh: inactive

How did CC(C)c1cc(C(N)=O)c(NC(=O)c2cccc(COc3ccc(Cl)cc3)c2)s1 do in these assays?
SENP1 FRET inh: inactive; NadD block: inactive; NR3A LBD binder: 16.0; ATG4B inhibitor: inactive; UCH37 DUB inh: inactive

How did Cc1c(C(=O)NN=Cc2ccccn2)nnn1-c1nonc1N do in these assays?
UCH37 DUB inh: inactive

How did Cc1ccsc1C=Nn1cnnc1 do in these assays?
UCH37 DUB inh: inactive

How did O=c1[nH]c(O)c(/C=C2\C=Nc3ccccc32)[nH]1 do in these assays?
SENP1 FRET inh: inactive; NadD block: inactive; NR3A LBD binder: 31; ATG4B inhibitor: inactive; UCH37 DUB inh: inactive

How did Cc1noc(C)c1C(=O)OCC(=O)NC(=O)NC12CC3CC(CC(C3)C1)C2 do in these assays?
SENP1 FRET inh: inactive; NadD block: inactive; NR3A LBD binder: inactive; ATG4B inhibitor: inactive; UCH37 DUB inh: inactive

How did Cc1cc(C)nc(N=C(NC(=O)Nc2ccc(Cl)c(Cl)c2)Nc2ccccc2)n1 do in these assays?
UCH37 DUB inh: inactive

How did Cc1ccc2[nH]cc(C(=O)CCl)c2c1 do in these assays?
SENP1 FRET inh: inactive; NadD block: inactive; NR3A LBD binder: 38; ATG4B inhibitor: inactive; UCH37 DUB inh: inactive

What do the screens show for `CN(C)/C=C(\C#N)C(=O)NN=C(CC(=O)C(F)(F)F)c1ccco1`?
UCH37 DUB inh: inactive

How did O=C(C[n+]1ccccc1)NN=Cc1ccc(Cl)c(Cl)c1 do in these assays?
UCH37 DUB inh: inactive

How did O=c1cc(CSc2nc3ccccc3[nH]2)c2ccccc2[nH]1 do in these assays?
SENP1 FRET inh: inactive; NadD block: inactive; NR3A LBD binder: inactive; ATG4B inhibitor: inactive; UCH37 DUB inh: inactive

How did O=C(Nc1nc2ccccc2s1)C1c2ccccc2Oc2ccccc21 do in these assays?
SENP1 FRET inh: inactive; NadD block: inactive; NR3A LBD binder: 11; ATG4B inhibitor: inactive

How did c1ccc(-c2csc3ncnc(N4CCc5ccccc5C4)c23)cc1 do in these assays?
SENP1 FRET inh: inactive; NadD block: inactive; NR3A LBD binder: 13; ATG4B inhibitor: inactive; UCH37 DUB inh: inactive

What do the screens show for `CC(=NNC(=O)Cc1ccc(Cl)cc1)c1ccccn1`?
UCH37 DUB inh: inactive

How did Cc1ccc(C=NNC(=O)c2ccc(OC3CCCC3)cc2)o1 do in these assays?
UCH37 DUB inh: inactive

How did CCn1c(SCC(=O)NN=C/C(C)=C\c2ccco2)nnc1-c1ccccc1 do in these assays?
UCH37 DUB inh: inactive

How did O=c1cc(-c2cccs2)oc2ccc(Cl)cc12 do in these assays?
SENP1 FRET inh: inactive; NadD block: inactive; NR3A LBD binder: inactive; ATG4B inhibitor: inactive; UCH37 DUB inh: inactive

What do the screens show for `CCn1c(CNc2cccc(C(F)(F)F)c2)n[nH]c1=S`?
SENP1 FRET inh: inactive; NadD block: inactive; NR3A LBD binder: inactive; ATG4B inhibitor: inactive; UCH37 DUB inh: 32

How did CC1(C)CC(=O)CC(=NNC(=O)CCc2ccc(S(=O)(=O)N3CCOCC3)cc2)C1 do in these assays?
UCH37 DUB inh: inactive

How did Clc1ccc(-c2cc3ccccc3[nH]2)cc1 do in these assays?
SENP1 FRET inh: inactive; NadD block: inactive; NR3A LBD binder: 16.9; ATG4B inhibitor: inactive; UCH37 DUB inh: inactive

Results for O=[N+]([O-])c1nn(-c2ccc3c(c2)OCCO3)n(O)c1=NCCCO ?
SENP1 FRET inh: inactive; NadD block: inactive; NR3A LBD binder: inactive; ATG4B inhibitor: inactive; UCH37 DUB inh: inactive

Results for COC(=O)c1sccc1NC(=O)Nc1cccc(F)c1 ?
SENP1 FRET inh: inactive; NadD block: inactive; NR3A LBD binder: 10; ATG4B inhibitor: inactive; UCH37 DUB inh: inactive

What do the screens show for `COc1ccc(C2=NOC(C(=O)NCc3ccco3)C2)cc1` (stereo not drawn)?
SENP1 FRET inh: inactive; NadD block: inactive; NR3A LBD binder: 11; ATG4B inhibitor: inactive; UCH37 DUB inh: inactive

How did S=C(NCCN1CCOCC1)Nc1ccc(-c2nc3ccccc3[nH]2)cc1 do in these assays?
SENP1 FRET inh: inactive; NadD block: inactive; NR3A LBD binder: 14.7; ATG4B inhibitor: inactive; UCH37 DUB inh: inactive

Results for N#Cc1cccc(NC(=O)CSc2nnc(-c3n[nH]c4ccccc34)o2)c1 ?
SENP1 FRET inh: inactive; NadD block: inactive; NR3A LBD binder: 70.8; ATG4B inhibitor: inactive

What do the screens show for `O=C(NN=Cc1ccc([N+](=O)[O-])cc1)c1c[nH]c2ccccc12`?
UCH37 DUB inh: inactive

Results for C=C(C)Cn1c(SCC)nc2ccccc2c1=O ?
SENP1 FRET inh: inactive; NadD block: inactive; NR3A LBD binder: inactive; ATG4B inhibitor: inactive; UCH37 DUB inh: inactive

Results for COc1cccc2c1C(=O)c1c(O)c3c(c(O)c1C2=O)C[C@@](O)(C(=O)CO)C[C@@H]3O[C@H]1C[C@H](N)[C@@H](O)[C@H](C)O1 ?
SENP1 FRET inh: inactive; NadD block: 57; NR3A LBD binder: inactive; ATG4B inhibitor: inactive; UCH37 DUB inh: inactive

What do the screens show for `COc1ccc(/C=N/NC(=O)c2ccc3ccccc3c2)cc1OS(=O)(=O)c1ccc(NC(C)=O)cc1`?
SENP1 FRET inh: inactive; NadD block: inactive; NR3A LBD binder: 28; ATG4B inhibitor: inactive

Source: PubChem BioAssay
